Test results as given in ChEMBL document CHEMBL1153856, “Synthesis and spectral characterization of a new class of N-(N-methylpiperazinoacetyl)-2,6-diarylpiperidin-4-ones: antimicrobial, analgesic and antipyretic studies” (2009).

Tests used:
Assay type in all cases: functional
[1] = tested on: Rattus norvegicus; experiment: Antipyretic activity against brewer's yeast-induced hyperthermia in Wistar rat assessed as change in rectal temperature at 5 mg/kg, po after 60 mins
How it was run: (§1)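 Wistar rats of both sexes, 200–250 g, received brewer's yeast in normal saline sc. Rectal temperature was taken with a digital thermometer (precision 0.1 °C). At 18 h, rats whose temperature had risen 0.3–0.5 °C were selected. Test compounds (30 or 60 mg/kg) or indomethacin (5 mg/kg) were given orally in 1% CMC; controls received vehicle only. Temperature was measured at 30, 60, 90, 120 and 150 min, mean ± SEM.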

[2] = tested on: Rattus norvegicus; experiment: Antipyretic activity against brewer's yeast-induced hyperthermia in Wistar rat assessed as change in rectal temperature at 5 mg/kg, po after 90 mins; how it was run: as §1
[3] = tested on: Rattus norvegicus; experiment: Antipyretic activity against brewer's yeast-induced hyperthermia in Wistar rat assessed as change in rectal temperature at 5 mg/kg, po after 30 mins; how it was run: as §1
[4] = tested on: Rattus norvegicus; experiment: Antipyretic activity against brewer's yeast-induced hyperthermia in Wistar rat assessed as change in rectal temperature at 5 mg/kg, po after 120 mins; how it was run: as §1
[5] = tested on: Rattus norvegicus; experiment: Antipyretic activity against brewer's yeast-induced hyperthermia in Wistar rat assessed as change in rectal temperature at 5 mg/kg, po after 150 mins; how it was run: as §1

Compound: COc1ccc2c(c1)c(CC(=O)O)c(C)n2C(=O)c1ccc(Cl)cc1 [INDOMETHACIN]
- Activity [1]: 37.9 °C
- Activity [2]: 37.8 °C
- Activity [3]: 38.1 °C
- Activity [4]: 37.7 °C
- Activity [5]: 37.5 °C
